Test [1] can be described thus: Her2 expression decrease, cell viability multiplex – SKBR3 breast tumor cells, AlphaScreen, ATP viability, primary screen (AID 461;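 active means Her2 level under about 52% in both replicate screens, with viability over 70% of control, limit read from the data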;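 on Her2 level: lower value means less Her2 protein in the cells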;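 on viability: percent of carrier control wells set as 100% viability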). Particulars: SKBR3 Her2 protein level, 18-24 h, measured here: SKBR3 viability, ATP luminescence, at 10 µM.
In test [2] the target is Receptor tyrosine-protein kinase erbB-2 (Homo sapiens) (UniProt P04626). Described as above. Particulars: 18-24 h, at 10 µM, stronger effect = lower value.
Receptor tyrosine-protein kinase erbB-2 (Homo sapiens), sequence (P04626 whole entry, looked up): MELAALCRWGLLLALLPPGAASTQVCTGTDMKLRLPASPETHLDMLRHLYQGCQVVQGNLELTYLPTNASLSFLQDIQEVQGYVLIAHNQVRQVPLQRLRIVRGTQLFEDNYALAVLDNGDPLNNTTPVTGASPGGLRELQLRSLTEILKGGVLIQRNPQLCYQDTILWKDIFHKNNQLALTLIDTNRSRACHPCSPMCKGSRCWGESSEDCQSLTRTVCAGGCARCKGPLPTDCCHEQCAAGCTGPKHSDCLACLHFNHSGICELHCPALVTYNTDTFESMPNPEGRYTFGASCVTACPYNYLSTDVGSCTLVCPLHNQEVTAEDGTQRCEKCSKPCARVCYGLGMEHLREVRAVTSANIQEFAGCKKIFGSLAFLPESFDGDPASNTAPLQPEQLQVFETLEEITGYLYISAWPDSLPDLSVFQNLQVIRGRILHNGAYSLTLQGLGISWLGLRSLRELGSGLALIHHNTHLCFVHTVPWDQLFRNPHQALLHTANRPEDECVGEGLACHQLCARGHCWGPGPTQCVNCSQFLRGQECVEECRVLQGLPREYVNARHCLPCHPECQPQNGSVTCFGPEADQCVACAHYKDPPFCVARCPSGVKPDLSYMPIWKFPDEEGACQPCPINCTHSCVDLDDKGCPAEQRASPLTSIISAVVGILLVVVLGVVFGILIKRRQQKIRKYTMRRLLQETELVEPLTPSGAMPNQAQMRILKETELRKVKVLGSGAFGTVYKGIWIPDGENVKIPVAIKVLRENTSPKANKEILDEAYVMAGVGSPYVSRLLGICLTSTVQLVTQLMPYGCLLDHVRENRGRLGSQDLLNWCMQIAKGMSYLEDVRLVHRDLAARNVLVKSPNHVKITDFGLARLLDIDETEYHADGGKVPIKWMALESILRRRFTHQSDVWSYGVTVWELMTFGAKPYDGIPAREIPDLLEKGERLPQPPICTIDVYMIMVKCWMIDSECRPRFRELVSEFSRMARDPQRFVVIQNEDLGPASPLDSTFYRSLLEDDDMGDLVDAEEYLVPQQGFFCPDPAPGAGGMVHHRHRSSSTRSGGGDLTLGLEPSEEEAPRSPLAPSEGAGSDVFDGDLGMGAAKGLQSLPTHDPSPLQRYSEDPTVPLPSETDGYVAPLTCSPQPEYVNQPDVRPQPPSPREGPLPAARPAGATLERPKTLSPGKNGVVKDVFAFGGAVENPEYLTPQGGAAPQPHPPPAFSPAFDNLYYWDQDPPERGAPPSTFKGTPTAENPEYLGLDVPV
A short description of test [3]: reduced viability of SK-BR-3 breast cancer cells – cell-based, 24 h, human, pilot screen (AID 572).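 Further: compound exposure lasted between 18 and 24 h rather than exactly 24 h; 100% = carrier-treated control wells.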 Particulars: SK-BR-3 viability, CellTiter-Glo luminescence, at 10 µM, stronger effect = lower value.
Test [4] in a line: HUVEC growth inhibition – cell-based, human, primary screen (AID 575;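 active means viability at or below 30% in both replicate assays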;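 further: 100% = median of untreated cell wells with 0.1% DMSO on each plate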). As to conditions: HUVEC proliferation, CellTiter-Glo luminescence, 72 h; at 10 µM; stronger effect = lower value. In outline:
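Test system: HUVEC primary cells. Quantity: 1250 endothelial cells in each well. Dosing: single-point 10 µM, DMSO 0.1% final. Incubation: 72 h treatment at 37 °C. Measured by: CTG luminescence. Control set: DMSO cell controls and MePR drug controls. Plate: collagen-coated 384-well format.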
A general note: In ATP-based viability assays light output follows the ATP content of the culture.

A short description of test [5]: H69AR cell proliferation blockers – human, duplicate replicates, primary screen (AID 580;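 active means viability at or under a set limit in both replicates, limit being median viability minus 3 SD, cut at about 48% in these data, passing the limit was not always enough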;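 further: 100% = mean luminescence of untreated wells and 0% = no signal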). Particulars: H69AR lung tumor cells viability, ATP luminescence, 72 h; at 10 µM; stronger effect = lower value.
Test [6] is described as follows: MRP1 drug-resistance reversers in H69AR cells – cell-based, doxorubicin co-treatment, pilot screen (AID 601;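 active means viability loss from added drug above about 55%, and viability with drug at most 40%, in both replicates, limit read from the data, passing the limit was not always enough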). As to conditions: CellTiter-Glo, 72 h, at 10 µM; for differential viability (reversal): stronger effect = higher value.
Test [7] is described as follows: yeast transport mutant growth inhibition pilot in 384-well plates, post-Golgi transport modulator project (AID 636; in the data active means inhibition above about 31%). Particulars: absorbance 615 nm, about 18 h, stronger effect = higher value.
A short description of test [8]: growth suppression of yeast trafficking mutant, preliminary HTS, modulators of trafficking downstream of Golgi apparatus project, 1536-format plate, OD 615 nm (AID 637; in the data active means inhibition above about 30%). Particulars: yeast transport mutant growth, absorbance 615 nm, 18 h; stronger effect = higher value.
Where [9] appears, read: H69AR cells + 2 uM doxorubicin, measured here: viability with 2 uM doxorubicin, stronger effect = lower value.
The mark [10] stands for this setting: H69AR cells, compound alone cytotoxicity.

Active and inactive are the calls of the source.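 How the source made its calls, unless noted: active means viability at or below 10% of carrier control in both of two separate runs; inconclusive means viability at or below 10% in only one of the two runs; inactive means the rest.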

`CCN(CCCNC(=O)C1CCCN(S(=O)(=O)c2cnc[nH]2)C1)c1ccccc1` (stereo not given): the viability (in general, a read-out of living cells in per cent, often relative to untreated cells) in test [1] is 94%; in test [3] it was 94% (inactive); in test [4] it was 104% (inactive); in test [5], 94.8% (inactive); in test [6] (setting [9]), 88.2%; in test [6] (setting [10]), 94.8%. Also, the Her2 level in test [2] is 93% (inactive). The differential viability (reversal) in test [6] (H69AR cells + 2 uM doxorubicin) was 6.6% (inactive). The inhibition (in general, the drop in the measured response relative to a control, in per cent) in test [7] was -1.87% (inactive); in test [8] it was -1.64% (inactive).

On to `COc1cccc(C(=O)CN2CCC(NC(=O)NC3CCCCC3)CC2)c1`, for which the viability in test [1] was 92%; in test [3] it was 92% (inactive); in test [4], 102% (inactive); in test [5], 98.1% (inactive); in test [6] (setting [9]) it was 91.5%; in test [6] (setting [10]) it was 98.1%. Also, the Her2 level in test [2] was 101% (inactive). Besides, the differential viability (reversal) in test [6] (H69AR cells + 2 uM doxorubicin) is 6.55% (inactive). Also, the inhibition in test [7] was -5.79% (inactive); in test [8] it was -2% (inactive).

For the compound `O=S(=O)(c1ccccc1)N(Cc1nc(-c2ccccc2)no1)C1CCCCC1`, the viability in test [1] was 88%; in test [3], 88% (inactive); in test [4] it was 96.1% (inactive); in test [5] it was 75.5% (inactive); in test [6] (setting [9]), 79.6%; in test [6] (setting [10]), 75.5%. The Her2 level in test [2] was 77% (inactive). The differential viability (reversal) in test [6] (H69AR cells + 2 uM doxorubicin) is -4.17% (inactive). For the same compound, the inhibition was -6.27% (inactive) in test [7] and -3.33% (inactive) in test [8].

On to `CC(=O)c1cn(CC(=O)NCc2ccc3c(c2)OCO3)c2ccccc12`, for which the viability in test [1] was 102%; in test [3] it was 102% (inactive); in test [4] it was 98.4% (inactive); in test [5], 99% (inactive); in test [6] (setting [9]) it was 92.2%; in test [6] (setting [10]) it was 99%. Further, the Her2 level in test [2] is 93% (inactive). Moreover, the differential viability (reversal) in test [6] (H69AR cells + 2 uM doxorubicin) was 6.8% (inactive). For the same compound, the inhibition in test [7] is -9.32% (inactive); in test [8] it was 3.65% (inactive).

As to `Cc1ccccc1CS(=O)(=O)Cc1ccc(C(=O)NCCCN2CCOCC2)o1`, the viability in test [1] was 77%; in test [3], 77% (inactive); in test [4] it was 104% (inactive); in test [5], 98.2% (inactive); in test [6] (setting [9]), 95.1%; in test [6] (setting [10]), 98.2%. Further, the Her2 level in test [2] is 97% (inactive). In test [6] (H69AR cells + 2 uM doxorubicin), the differential viability (reversal) is 3.12% (inactive). Further, the inhibition in test [7] was -0.39% (inactive); in test [8], -6.13% (inactive).

Consider `O=C(CCn1c(=S)[nH]c2ccccc2c1=O)NCC1CCCO1` (stereo not given), for which the viability in test [1] was 118%; in test [3], 118% (inactive); in test [4], 111% (inactive); in test [5] it was 98.2% (inactive); in test [6] (setting [9]) it was 92.2%; in test [6] (setting [10]), 98.2%. Further, in test [2], the Her2 level was 100% (inactive). Also, the differential viability (reversal) in test [6] (H69AR cells + 2 uM doxorubicin) was 6.03% (inactive). Also, the inhibition is -6.13% (inactive) in test [7] and 0.66% (inactive) in test [8].

In the case of `Cc1cc(C)n(C2=NS(=O)(=O)c3ccccc32)n1`, the viability is 86.5% in test [1]; 86.5% (inactive) in test [3]; 108% (inactive) in test [4]; 101% (inactive) in test [5]; 95.2% in test [6] (setting [9]); 101% in test [6] (setting [10]). In addition, in test [2], the Her2 level is 115% (inactive). In addition, the differential viability (reversal) in test [6] (H69AR cells + 2 uM doxorubicin) is 6.08% (inactive). Moreover, the inhibition is 3.07% (inactive) in test [7] and 5.08% (inactive) in test [8].

With `Cn1c(C(=O)NCC2CCCO2)cc2c(=O)[nH]c3ccccc3c21` (stereo not given), the viability in test [1] is 81%; in test [3] it was 81% (inactive); in test [4] it was 108% (inactive); in test [5], 88.4% (inactive); in test [6] (setting [9]), 83.8%; in test [6] (setting [10]), 88.4%. In addition, in test [2], the Her2 level was 98% (inactive). The differential viability (reversal) in test [6] (H69AR cells + 2 uM doxorubicin) was 4.57% (inactive). The inhibition is -4.67% (inactive) in test [7] and -7.05% (inactive) in test [8].

As for `Cc1cc2c(=O)n(CC(=O)N3CCN(c4ccccc4)CC3)cnc2s1`, the viability was 92% in test [1]; 92% (inactive) in test [3]; 100% (inactive) in test [4]; 96.5% (inactive) in test [5]; 88.2% in test [6] (setting [9]); 96.5% in test [6] (setting [10]). Moreover, the Her2 level in test [2] is 78% (inactive). The differential viability (reversal) in test [6] (H69AR cells + 2 uM doxorubicin) was 8.25% (inactive). The inhibition in test [7] was -2.11% (inactive); in test [8] it was 0.18% (inactive).

Consider `CCCc1nn(CCc2ccccn2)c(N)c1CC`, for which the viability was 114% in test [1]; 114% (inactive) in test [3]; 89.4% (inactive) in test [4]; 96.5% (inactive) in test [5]; 93.5% in test [6] (setting [9]); 96.5% in test [6] (setting [10]). In test [2], the Her2 level is 91% (inactive). Moreover, the differential viability (reversal) in test [6] (H69AR cells + 2 uM doxorubicin) was 3.08% (inactive). Also, the inhibition in test [7] was -6% (inactive); in test [8], 0.66% (inactive).

For `COc1ccc(CCNC(=O)C2CCN(S(=O)(=O)c3cc(OC)ccc3OC)CC2)cc1`, the viability in test [1] was 93%; in test [3], 93% (inactive); in test [4], 114% (inactive); in test [5], 103% (inactive); in test [6] (setting [9]) it was 96.8%; in test [6] (setting [10]) it was 103%. The Her2 level in test [2] was 95% (inactive). The differential viability (reversal) in test [6] (H69AR cells + 2 uM doxorubicin) is 5.9% (inactive). In addition, the inhibition in test [7] is -7.97% (inactive); in test [8] it was 4.59% (inactive).

Regarding `COc1cc(OC)c(-c2nn3c(C4CCCCC4)nnc3s2)cc1OC`, the viability is 102% in test [1]; 102% (inactive) in test [3]; 80.8% (inactive) in test [4]; 77.5% (inactive) in test [5]; 79.5% in test [6] (setting [9]); 77.5% in test [6] (setting [10]). Moreover, the Her2 level in test [2] was 116% (inactive). The differential viability (reversal) in test [6] (H69AR cells + 2 uM doxorubicin) was -2% (inactive). The inhibition in test [7] was -0.52% (inactive); in test [8], 2.3% (inactive).

For `CCCCCn1c(CN2CCN(C(=O)OCC)CC2)nc2c1c(=O)[nH]c(=O)n2C`, the viability in test [1] was 82%; in test [3] it was 82% (inactive); in test [4], 88.9% (inactive); in test [5], 98.5% (inactive); in test [6] (setting [9]), 82.7%; in test [6] (setting [10]) it was 98.5%. In addition, in test [2], the Her2 level is 94.5% (inactive). In test [6] (H69AR cells + 2 uM doxorubicin), the differential viability (reversal) is 15.8% (inactive). Besides, the inhibition is -0.67% (inactive) in test [7] and 0.16% (inactive) in test [8].

As for `CCCCOc1ccc(C(=O)Nn2cnnc2)cc1`, the viability in test [1] is 95.5%; in test [3], 95.5% (inactive); in test [4], 84.5% (inactive); in test [5], 89.5% (inactive); in test [6] (setting [9]) it was 89.4%; in test [6] (setting [10]), 89.5%. In addition, the Her2 level in test [2] was 87% (inactive). For the same compound, the differential viability (reversal) in test [6] (H69AR cells + 2 uM doxorubicin) was 0.185% (inactive). Moreover, the inhibition in test [7] is -5% (inactive); in test [8], -2% (inactive).

For `CCOC(=O)C1=C(CN2CCOCC2)NC(=O)NC1c1cc(C)ccc1C` (stereo not given), the viability in test [1] was 92%; in test [3] it was 92% (inactive); in test [4], 101% (inactive); in test [5], 78.9% (inactive); in test [6] (setting [9]), 62.2%; in test [6] (setting [10]), 78.9%. Moreover, the Her2 level in test [2] is 89% (inactive). For the same compound, in test [6] (H69AR cells + 2 uM doxorubicin), the differential viability (reversal) was 16.7% (inactive). The figures for the inhibition in test [7] and in test [8] were -6.76% (inactive) and 4.33% (inactive), respectively.

For the origin of these results see PubChem BioAssay.
